Rows were chosen to be rich in hits. Some 5.4% of all compounds tested hit in one or more screens of this group.
aSyn 5UTR inh: 5' untranslated region of α-synuclein, MLPCN primary screen; hit rate 0.82% among 300,000; AID 1813; inhibition, % (tested at 7.5 µM); alpha-synuclein 5'UTR reporter, inhibitor activity; in the data active = inhibition above about 60%;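 also: H4 neuroglioblastoma cells stably carrying SNCA 5'UTR luciferase fusion; 0% = DMSO wells and 100% = positive control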
Mdm2 MdmX PPI: human Mdm2/MdmX binding inhibition; inhibition, % at 8 µM; O15151+Q00987; hit rate 3% among 330,000; AID 485346; SaOS-2 split-luciferase Mdm2/MdmX complementation, luminescence;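 active = inhibition of at least 50% at 8 µM in the primary screen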
Target sequence (O15151 whole entry, looked up): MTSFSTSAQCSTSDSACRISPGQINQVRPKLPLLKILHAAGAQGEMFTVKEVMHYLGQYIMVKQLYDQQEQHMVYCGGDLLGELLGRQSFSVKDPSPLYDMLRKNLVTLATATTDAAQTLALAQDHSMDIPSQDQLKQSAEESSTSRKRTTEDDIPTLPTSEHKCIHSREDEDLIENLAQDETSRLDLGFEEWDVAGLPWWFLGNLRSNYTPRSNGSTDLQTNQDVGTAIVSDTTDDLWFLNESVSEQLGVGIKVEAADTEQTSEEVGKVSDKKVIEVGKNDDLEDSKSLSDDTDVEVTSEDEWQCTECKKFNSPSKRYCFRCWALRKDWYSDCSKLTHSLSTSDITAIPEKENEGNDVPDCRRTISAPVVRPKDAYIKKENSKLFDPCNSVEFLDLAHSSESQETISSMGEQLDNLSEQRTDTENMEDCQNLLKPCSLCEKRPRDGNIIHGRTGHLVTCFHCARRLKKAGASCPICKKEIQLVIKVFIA
Target sequence (Q00987 whole entry, looked up): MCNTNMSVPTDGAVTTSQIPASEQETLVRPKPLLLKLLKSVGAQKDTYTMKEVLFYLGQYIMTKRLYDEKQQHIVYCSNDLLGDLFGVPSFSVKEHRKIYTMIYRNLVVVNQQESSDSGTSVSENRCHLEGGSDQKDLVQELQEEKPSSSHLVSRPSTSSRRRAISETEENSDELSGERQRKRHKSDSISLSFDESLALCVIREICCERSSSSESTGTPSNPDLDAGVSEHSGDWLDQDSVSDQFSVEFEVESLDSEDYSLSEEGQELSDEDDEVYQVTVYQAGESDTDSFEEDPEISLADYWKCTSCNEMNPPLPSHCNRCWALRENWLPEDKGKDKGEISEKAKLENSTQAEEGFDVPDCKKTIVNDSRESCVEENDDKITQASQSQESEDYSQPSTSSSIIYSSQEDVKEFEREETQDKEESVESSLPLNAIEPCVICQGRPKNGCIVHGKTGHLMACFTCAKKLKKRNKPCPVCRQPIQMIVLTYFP
SKKanGAS inh: blocks kanamycin growth of S. pyogenes SKKanGAS strain; BacTiter-Glo, 6 h; inhibition, % at 7.5 µM; hit rate 1.3% among 300,000; AID 1662;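 active = mean replicate score, as percent of positive control median, at least 50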;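 also: strain carries kanamycin resistance gene driven by streptokinase promoter and grows in 40 µg/ml kanamycin; loss of luminescence reflects streptokinase promoter inhibition or plain growth inhibition; 0% = median of DMSO wells and 100% = positive control at its reference dose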
CSC inhib: cancer stem cell inhibition. cancer stem cell-like cells viability, luminescence. inhibition, % at 7.5 µM. hit rate 1.1% among 300,000. AID 2717; in the data active = inhibition above about 75%; tested in HMLE shEcad cells
T cruzi inh: blocks replication of Trypanosoma cruzi; AID 1885; T. cruzi beta-gal in NIH3T3, luminescence, 90 h; inhibition, % (concentration not given with the values); hit rate 1.4% among 300,000;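 active = mean inhibition across valid replicates above about 55%, limit read from the data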;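 also: signal also drops with host cell toxicity which is not excluded here; 0% = plate median of DMSO wells and 100% = zero luminescence signal; higher percent means less beta-gal luminescence so fewer parasites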
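Material: NIH/3T3 host cells with β-galactosidase reporter T. cruzi; Input: 5,000 host fibroblasts per well; Medium: DMEM, 2% fetal bovine serum; Compound: 50 nL DMSO compound solution per well; Schedule: 3 h host attachment, then at least 90 h co-culture; Detection: luminescent β-galactosidase signal after 60 min lysis.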
* hit, by the source's call; ? = inconclusive; . = no result shown.

SMILES	aSyn 5UTR inh	Mdm2 MdmX PPI	SKKanGAS inh	CSC inhib	T cruzi inh
Cn1c(=N)n(CC(=O)C(C)(C)C)c2ccccc21	-57.0	-23.0	-4.8	-6.6	-6.4
O=C(NC(NC(=S)Nc1c(Cl)cccc1Cl)C(Cl)(Cl)Cl)OCc1ccccc1 (configuration not stated)	-15.0	43.6	76.8*	-3.2	10.0
COC(=O)c1ccc(C2c3[nH]c4ccccc4c3C[C@H]3C(=O)N(C)CC(=O)N23)cc1 (some centres not stated)	-14.9	2.7	11.2	4.5	-4.0
O=C(Nc1ccncc1)Nc1ccc(Cl)cc1Cl	-21.2	-4.0	-12.2	3.8	55.4*
O=C(CNS(=O)(=O)c1ccccc1)NCc1ccco1	-6.2	20.8	1.5	-9.9	-8.5
COc1cccc(Nc2nc(-c3ccccc3O)nc3ccccc23)c1	-1.4	24.7	-0.9	8.2	20.3
COc1ccc(S(=O)(=O)N2CCOCC2)cc1NC(=O)CN1CCN(C)CC1	-8.5	-8.1	1.4	-2.4	-2.7
Cc1ccc(NC(=O)CN(C)C(=O)c2nn(C)c(=O)c3ccccc23)cc1	-7.2	7.3	-17.6	-11.1	-17.5
COc1ccc(C2NCCc3c2[nH]c2ccccc32)cc1CN1CCc2cc(OC)c(OC)cc2C1C (configuration not stated)	20.4	.	-3.2	.	61.2*
CN1C(=O)C2(c3ccccc31)c1c(oc3ccccc3c1=O)C(=O)N2CCCO (configuration not stated)	-8.2	1.6	8.6	0.4	5.3
O=C(NCCc1c[nH]c2ccccc12)C(=O)Nc1ccccc1	-65.3	-12.2	-9.7	81.5*	-32.1
CCOc1ccc(Nc2cc(C)nc(-n3nc(C)cc3C)n2)cc1	62.9*	43.6	87.1*	57.1	51.2
O=C(CC1NCCc2ccccc21)Nc1ccccc1 (configuration not stated)	-26.1	-23.9	0.8	-11.8	-3.1
COCCN(CCOC)S(=O)(=O)c1ccc(C(=O)Nc2nc(-c3ccccc3)c(C(=O)c3ccccc3)s2)cc1	-6.3	-24.4	23.6	32.4	21.6
COc1cc2c(cc1NC(=O)c1cccc(S(=O)(=O)N(C)C)c1)oc1ccccc12	-59.1	-61.3	22.0	126.4*	47.2
Cc1ccc(N=C/C(C(=O)C(F)(F)F)=C(\O)c2ccco2)cc1Cl	-183.7	-313.1	-1.5	-11.9	-12.0
CN(c1ccccc1)c1nc(N2CCCC2)nc(-n2ccnc2)n1	9.2	22.3	52.3*	18.8	12.5
O=C(C1CCC(=O)N(C2CC2)C1)N(CCO)Cc1ccccc1 (configuration not stated)	5.8	7.1	1.1	0.6	-8.2
Cc1ccc(-c2nc3cc(Br)cnc3nc2-c2ccc(C)cc2)cc1	-32.7	3.6	40.1	57.4	57.6*
CN(C1(C)CCS(=O)(=O)C1)S(=O)(=O)c1ccc2ccccc2c1 (configuration not stated)	2.3	20.6	2.5	-0.6	2.9
Cn1c(O)c(/C=N/Nc2ccccc2)c(=O)n(C)c1=O	6.9	-4.1	-8.9	88.6*	-3.8
O=C(NC1CCCc2ccccc21)c1n[nH]c(=O)c2ccccc12 (configuration not stated)	87.5*	16.2	-2.4	27.5	-0.4
CC1CC(C)CN(CCCSc2ccccc2)C1 (configuration not stated)	-15.6	-33.8	4.9	7.6	4.7
Cc1cc(C)cc(NC(=S)Nc2ccc(Cl)c(Cl)c2)c1	-24.5	19.9	70.2*	40.9	16.2
c1cc(CNC23CC4CC(CC(C4)C2)C3)ccn1	-17.1	-12.5	-1.5	16.3	-2.4
SMILES	aSyn 5UTR inh	Mdm2 MdmX PPI	SKKanGAS inh	CSC inhib	T cruzi inh
CCOC(=O)c1nc(Nc2cc(C)cc(C)c2)c2ccccc2n1	-14.4	20.0	40.7	-4.0	56.1*
CN(C)CCCNC(=O)c1ccc(Cl)c(S(=O)(=O)N(C)c2ccccc2)c1	-25.8	10.7	-1.0	-12.1	65.3*
Cc1nn(-c2ccccc2)c(C)c1/C=N/n1c(-c2ccc(C(C)(C)C)cc2)n[nH]c1=S	4.6	30.7	87.3*	80.2*	10.6
CNC(=O)NC(=O)C(C)OC(=O)c1oc2ccccc2c1CSc1ccc(Cl)cc1 (configuration not stated)	11.4	28.7	24.0	104.0*	14.8
C[C@H](C[C@H](O)[C@H]1OC1(C)C)C1=C2C[C@H](O)C3[C@@]4(C)CCC(=O)C(C)(C)C4CC[C@]3(C)[C@@]2(C)CC1 (some centres not stated)	.	35.5	.	26.1	.
Cc1csc(NC(=O)CCc2c(C)nc3cc(-c4ccc(Cl)cc4)nn3c2C)n1	.	14.3	.	28.7	.
CN(CCC#N)S(=O)(=O)c1ccc2[nH]cc(C(=O)NCCc3ccccc3)c(=O)c2c1	-3.9	21.5	-2.0	-4.6	2.2
COc1ccccc1-c1cn[nH]c1-c1ccc(OCc2ccc([N+](=O)[O-])cc2)cc1O	6.3	33.0	0.7	17.8	15.1
CC(C)Oc1ccc(S(=O)(=O)N2CCOCC2)cc1NC(=O)c1ccc(N2CCCC2=O)cc1	1.2	20.1	1.7	4.3	24.0
Cc1ccc(C(=O)N/C(=C\c2ccc(-c3ccccc3[N+](=O)[O-])o2)C(=O)NCCCN2CCOCC2)cc1	70.6*	8.6	18.4	10.6	4.3
CC(=O)CCCC(NS(=O)(=O)CCC(Cl)(Cl)Cl)c1ccccc1 (configuration not stated)	-17.3	-3.2	-1.4	-15.7	-6.3
O=C(CCCSc1ccccc1)Nc1nc(-c2ccccn2)cs1	18.9	11.6	105.1*	14.9	-6.7
O=C(CCSCc1ccccc1Cl)NC1CCCCC1	13.5	-8.2	-3.2	11.1	-4.8
O=C1c2ccccc2CCCC12N=NCC2c1cccc2ccccc12 (configuration not stated)	1.0	7.3	49.8*	.	?
COc1ccccc1CCNC(C)CCc1ccc(O)cc1 (configuration not stated)	-23.3	10.7	2.5	6.0	9.1
Cn1cnc(S(=O)(=O)N2CCN(c3cccc(Cl)c3)CC2)c1	-2.5	5.5	1.4	5.2	-2.8
Cc1ccc(CNC(=O)c2ccc([N+](=O)[O-])o2)cc1	-70.1	18.1	56.2*	-5.9	46.7
COc1ccc(N2CCN(C(=O)c3c(C)nn(-c4ccccc4)c3C)CC2)cc1	-12.2	26.7	1.3	-14.9	-8.8
Cc1ccc(NCc2ccccc2)cc1	-44.4	14.1	3.5	-1.3	58.5*
O=C(Oc1ccc2ccccc2c1)c1ccco1	-12.5	-4.6	-0.5	-0.5	8.2
C/C(=N\NC(=O)c1cc(C)nc2ccccc12)c1cccc(Cl)c1	0.5	15.3	22.8	-1.4	1.7
O=[N+]([O-])c1ccc(Nc2nc(NCCO)nc(N3CCCC3)n2)cc1	8.1	25.1	97.5*	-4.7	3.3
Cc1cccc(C(=O)NC(=S)NNC(=O)COc2c(C)cccc2C)c1	-22.5	8.3	107.2*	17.7	-8.5
CN(CC(=O)Nc1ccc(F)cc1)C(=O)CCc1ccccc1	24.0	-23.7	-0.8	-1.5	-5.9
COc1ccc(S(=O)(=O)N2CCC(C(=O)NC3CCCC3)CC2)cc1C	32.7	-19.8	1.8	3.1	2.1
O=C(c1ccccc1)c1c[nH]c(C(=O)NNc2ccccc2)c1	21.5	27.6	5.8	96.7*	57.2*
Cc1onc(-c2ccccc2)c1C(=O)OCC(=O)NC(C)c1ccc(Cl)cc1 (configuration not stated)	.	-26.9	.	11.8	.
CC(C)(C)OC(=O)N[C@@H](C(=O)OC(C)(C)C)c1ccc(Br)cc1	.	12.7	.	-12.5	.
Cc1cc2ncc(-c3ncc(C(F)(F)F)cc3Cl)cn2n1	65.4*	-33.4	0.4	2.6	-7.7
